From ChEMBL document CHEMBL4316592, “Synthesis of new derivatives of boehmeriasin A and their biological evaluation in liver cancer” (Eur J Med Chem, 2019)
The source made the active and inactive calls. The calls are words filed in the database; no cut-off is given here.

Tests used:
Huh-7 [1] = test: Down-regulation of CDK1 protein expression in human HuH7 cells at 1 uM after 24 to 72 hrs by Western blot analysis; format: functional, cell-based
Huh-7 [2] = test: Cytotoxicity against human HuH7 cells after 48 hrs by RTCA analysis; format: functional, cell-based; conditions: Huh-7, 48 h
Procedure, shortened: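 xCELLigence impedance real-time growth assay. Huh7 (2000) or Mahlavu (1000) cells plated, treated after 24 h at log phase with a 2-fold dilution series (4 steps) from a top concentration of 1. Cell index recorded every 10 min for 24 h, then every 30 min. Growth inhibition normalized to DMSO; IC50 taken at 24, 48, 72 h.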

Huh-7 [3] = test: Cell cycle arrest in human HuH7 cells assessed as accumulation of cells at G2/M phase at 1 uM after 72 hrs by propidium iodide staining-based flow cytometric analysis (reference value: 28.2%); format: functional
Huh-7 [4] = test: Cell cycle arrest in human HuH7 cells assessed as accumulation of cells at G2/M phase at 1 uM after 48 hrs by propidium iodide staining-based flow cytometric analysis (reference value: 33.5%); format: functional
Mahlavu [5] = test: Down-regulation of CDK2 protein expression in human Mahlavu cells at 1 uM after 24 to 72 hrs by Western blot analysis; format: functional, cell-based
Huh-7 [6] = test: Induction of apoptosis in human HuH7 cells assessed as increase in cytochrome C levels at 1 uM by Hoechst staining-based assay; format: functional, cell-based
Huh-7 [7] = test: Cell cycle arrest in human HuH7 cells assessed as accumulation of cells at S phase at 1 uM after 24 hrs by propidium iodide staining-based flow cytometric analysis (reference value: 14.2%); format: functional
Mahlavu [8] = test: Down-regulation of cyclin-B1 protein expression in human Mahlavu cells at 1 uM after 24 to 72 hrs by Western blot analysis; format: functional, cell-based
Huh-7 [9] = test: Down-regulation of cyclin-B1 protein expression in human HuH7 cells at 1 uM after 24 to 72 hrs by Western blot analysis; format: functional, cell-based
Mahlavu [10] = test: Induction of apoptosis in human Mahlavu cells assessed as viable cells at 1 uM after 48 hrs by Annexin V-FITC/propidium iodide staining-based flow cytometric analysis (reference value: 98.48%); format: functional; conditions: read-out: Activity
Huh-7 [11] = test: Down-regulation of CDK2 protein expression in human HuH7 cells at 1 uM after 24 to 72 hrs by Western blot analysis; format: functional, cell-based
Huh-7 [12] = test: Induction of apoptosis in human HuH7 cells assessed as early apoptotic cells at 1 uM after 48 hrs by Annexin V-FITC/propidium iodide staining-based flow cytometric analysis (reference value: 0.02%); format: functional
Mahlavu [13] = test: Induction of apoptosis in human Mahlavu cells assessed as late apoptotic cells at 1 uM after 48 hrs by Annexin V-FITC/propidium iodide staining-based flow cytometric analysis (reference value: 1.45%); format: functional
Mahlavu [14] = test: Down-regulation of CDK1 protein expression in human Mahlavu cells at 1 uM after 24 to 72 hrs by Western blot analysis; format: functional, cell-based
Mahlavu [15] = test: Induction of apoptosis in human Mahlavu cells assessed as early apoptotic cells at 1 uM after 24 hrs by Annexin V-FITC/propidium iodide staining-based flow cytometric analysis (reference value: 0.09%); format: functional
[16] = target: T1, Mitogen-activated protein kinase kinase kinase 5 (Homo sapiens) (UniProt Q99683); test: Inhibition of ASK1 Ser-966 phosphorylation in human HuH7 cells at 1 uM after 24 to 72 hrs by Western blot analysis; format: cell-based
T1 sequence (whole entry): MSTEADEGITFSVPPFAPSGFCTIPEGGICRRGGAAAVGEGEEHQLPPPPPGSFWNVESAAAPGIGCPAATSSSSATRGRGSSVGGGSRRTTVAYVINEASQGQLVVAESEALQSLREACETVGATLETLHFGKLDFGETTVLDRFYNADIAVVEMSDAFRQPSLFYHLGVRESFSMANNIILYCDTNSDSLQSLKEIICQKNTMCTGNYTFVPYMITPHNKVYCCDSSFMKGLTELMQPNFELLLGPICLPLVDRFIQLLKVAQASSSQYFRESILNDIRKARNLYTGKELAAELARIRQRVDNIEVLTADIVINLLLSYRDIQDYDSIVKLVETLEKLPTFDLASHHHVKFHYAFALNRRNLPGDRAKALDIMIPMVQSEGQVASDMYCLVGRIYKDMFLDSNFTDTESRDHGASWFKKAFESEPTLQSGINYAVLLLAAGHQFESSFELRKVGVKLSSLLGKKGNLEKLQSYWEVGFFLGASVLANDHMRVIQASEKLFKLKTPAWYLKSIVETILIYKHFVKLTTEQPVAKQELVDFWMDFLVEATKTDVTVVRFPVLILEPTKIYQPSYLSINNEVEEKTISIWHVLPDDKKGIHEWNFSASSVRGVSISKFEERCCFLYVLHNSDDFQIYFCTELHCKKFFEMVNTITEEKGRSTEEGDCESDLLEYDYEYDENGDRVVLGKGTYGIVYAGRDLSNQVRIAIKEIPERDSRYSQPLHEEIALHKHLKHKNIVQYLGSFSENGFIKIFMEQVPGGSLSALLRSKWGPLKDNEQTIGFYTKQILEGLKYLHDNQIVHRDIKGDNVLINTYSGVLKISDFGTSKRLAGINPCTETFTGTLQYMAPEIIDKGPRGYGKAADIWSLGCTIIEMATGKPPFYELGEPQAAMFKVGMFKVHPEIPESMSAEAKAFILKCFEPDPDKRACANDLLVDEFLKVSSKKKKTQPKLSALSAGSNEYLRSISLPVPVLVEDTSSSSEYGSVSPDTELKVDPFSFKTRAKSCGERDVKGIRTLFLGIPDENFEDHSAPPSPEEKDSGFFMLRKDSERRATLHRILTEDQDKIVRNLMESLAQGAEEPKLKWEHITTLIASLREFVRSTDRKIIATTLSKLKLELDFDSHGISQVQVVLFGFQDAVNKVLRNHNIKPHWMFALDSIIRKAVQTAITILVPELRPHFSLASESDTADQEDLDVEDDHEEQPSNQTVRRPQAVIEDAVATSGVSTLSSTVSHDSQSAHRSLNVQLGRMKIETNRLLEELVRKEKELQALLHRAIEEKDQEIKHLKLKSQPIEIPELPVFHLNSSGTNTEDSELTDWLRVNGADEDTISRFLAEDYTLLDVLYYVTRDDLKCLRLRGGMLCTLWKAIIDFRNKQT

Huh-7 [17] = test: Induction of apoptosis in human HuH7 cells assessed as late apoptotic cells at 1 uM after 48 hrs by Annexin V-FITC/propidium iodide staining-based flow cytometric analysis (reference value: 2.53%); format: functional
Mahlavu [18] = test: Induction of apoptosis in human Mahlavu cells assessed as early apoptotic cells at 1 uM after 48 hrs by Annexin V-FITC/propidium iodide staining-based flow cytometric analysis (reference value: 0%); format: functional
Mahlavu [19] = test: Cell cycle arrest in human Mahlavu cells assessed as accumulation of cells at subG1 phase at 1 uM after 48 hrs by propidium iodide staining-based flow cytometric analysis (reference value: 22.6%); format: functional
Mahlavu [20] = test: Induction of apoptosis in human Mahlavu cells assessed as necrotic cells at 1 uM after 72 hrs by Annexin V-FITC/propidium iodide staining-based flow cytometric analysis (reference value: 0.22%); format: functional

Row | inhibition [16] | Compound | Activity (Huh-7 [1]) | IC50 (Huh-7 [2]) | Activity (Huh-7 [3]) | Activity (Huh-7 [4]) | Activity (Mahlavu [5]) | Activity (Huh-7 [6]) | Activity (Huh-7 [7]) | Activity (Mahlavu [8]) | Activity (Huh-7 [9]) | viability at 1 µM (Mahlavu [10]) | Activity (Huh-7 [11]) | Activity (Huh-7 [12]) | Activity (Mahlavu [13]) | Activity (Mahlavu [14]) | Activity (Mahlavu [15]) | Activity (Huh-7 [17]) | Activity (Mahlavu [18]) | Activity (Mahlavu [19]) | Activity (Mahlavu [20])
1 | Active | COc1ccc2c3c(c4cc(OC)c(OC)cc4c2c1)CN1CCCC[C@@H]1C3 | Active | 700 nM | 9.5% | 24.4% | Active | Active | 15.9% | Active | Active | 91.8% | Active | 0.18% | 7.07% | Active | 0.12% | 5.96% | 0% | 28.3% | 1.84%
2 | Active | COc1ccc2c3c(c4cc(OC)c(OC)cc4c2c1)CN1CCCCC1C3O (racemic) | Active | 500 nM | 11.5% | 18.1% | Active | Active | 13.2% | Active | Active | 99% | Active | 0.07% | 0.98% | Active | 0.04% | 5.52% | 0% | 20.4% | 2.26%
